Results as given in ChEMBL document CHEMBL1157145, “Cytotoxic activity of proflavine diureas: synthesis, antitumor, evaluation and DNA binding properties of 1',1''-(acridin-3,6-diyl)-3',3''-dialkyldiureas” (Bioorg Med Chem, 2008).
Active and inactive are the calls of the source. The rule behind the calls is not given here.

Key:
HCT-116 [1] = assay: Induction of apoptosis in human HCT116 cells at 5.10 uM after 24 hrs; type: functional
How it was run: (§1)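 After 24 or 48 h of drug exposure, all cells were collected, combining trypsinised adherent cells with floating cells from the medium. Cells (1 × 10^6) were fixed in cold 70% ethanol overnight at −20 °C and stained with DAPI (10 µg/mL) for 30 min in the dark at RT. Under fluorescence microscopy, 300 cells per sample were scored, with condensed or fragmented nuclei counted as apoptotic.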

HeLa [2] = assay: Cell cycle arrest in human HeLa cells assessed as accumulation at S phase at 7.80 uM after 24 hrs; type: functional
How it was run: (§2)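 Cells seeded at 8 · 10^5 per 60 mm dish, allowed to settle 24 h (37 °C, 5% CO2), then exposed to the drug for 24 or 48 h. Adherent plus floating cells (5 · 10^5) were fixed in cold 70% ethanol at −20 °C overnight, treated with RNase A (100 µg/mL) and stained with propidium iodide (20 µg/mL) in Vindelov's solution for 30 min at RT. Flow cytometry used 488 nm excitation, FL-2 at 585 ± 21 nm, and histograms were modelled for G0/G1, S and G2/M fractions.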

HCT-116 [3] = assay: Induction of DNA fragmentation in human HCT116 cells after 48 hrs; type: functional, cell-based
How it was run: (§3)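 HCT-116 cells were treated for 24 or 48 h. Adherent and floating cells (5 × 10^5) were pooled, fixed in cold 70% ethanol and held overnight at −20 °C. Samples were treated with RNase A (100 µg/mL) and stained with propidium iodide (20 µg/mL) in Vindelov's solution for 30 min at RT. Flow cytometry used 488 nm excitation with emission at 585 nm. Subdiploid (subG0/G1) particles were scored on a logarithmic scale, with debris gated out on FSC × SSC.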

HeLa [4] = assay: Cell cycle arrest in human HeLa cells assessed as accumulation at G2/M phase at 7.80 uM after 48 hrs; type: functional; how it was run: as §2
HCT-116 [5] = assay: Cytotoxicity against human HCT116 cells after 48 hrs by MTT assay; type: functional, cell-based; conditions: HCT-116, 48 h
HCT-116 [6] = assay: Cell cycle arrest in human HCT116 cells assessed as accumulation at G0/G1 phase at 5.10 uM after 24 hrs; type: functional
How it was run: (§4)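 Adherent plus floating cells (5 · 10^5) collected 24 or 48 h after treatment, fixed in cold 70% ethanol at −20 °C overnight, washed in PBS. RNase A (100 µg/mL) and propidium iodide (20 µg/mL) in Vindelov's solution, 30 min at RT. Flow cytometry with 488 nm excitation, emission 585 ± 21 nm; % cells per cycle phase from DNA content histograms.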

HCT-116 [7] = assay: Antiproliferative activity against human HCT116 cells assessed as increase of floating cells in total cell population at 5.10 uM after 48 hrs; type: functional
How it was run: (§5)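 Cells seeded (8 · 10^5 per 60 mm dish), allowed to settle 24 h at 37 °C, 5% CO2, then treated with a single concentration for 24 or 48 h. Adherent and floating cells counted by Coulter counter. Total cell number given as % of untreated control; floating cells as % of total cell number.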

DNA [8] = assay: Binding affinity to calf thymus DNA at 4 uM by fluorescence spectrophotometric titration; type: nucleic-acid assay; conditions: Bos taurus
How it was run: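 ctDNA sonicated in TE buffer, concentration taken from A260 and given in base pairs. Compound (4 µM) in 0.01 M Tris, pH 7.4, 25 °C titrated with ctDNA (0–55 µM bp) until spectra stopped changing. Excitation 424 nm, slit widths 10 nm; binding constant derived from the change in emission.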

HeLa [9] = assay: Induction of apoptosis in human HeLa cells at 7.80 uM after 24 hrs; type: functional; how it was run: as §1
HCT-116 [10] = assay: Cell cycle arrest in human HCT116 cells assessed as accumulation at G2/M phase at 5.10 uM after 24 hrs; type: functional; how it was run: as §2
HCT-116 [11] = assay: Antiproliferative activity against human HCT116 cells assessed as decrease in total cell population at 5.10 uM after 24 hrs; type: functional; parameters: scale not given: the % may be the effect or the level left; how it was run: as §5
HCT-116 [12] = assay: Cell cycle arrest in human HCT116 cells assessed as accumulation at G2/M phase at 5.10 uM after 48 hrs; type: functional; how it was run: as §2
HCT-116 [13] = assay: Cytotoxicity against human HCT116 cells after 72 hrs by MTT assay; type: functional, cell-based; conditions: Homo sapiens, HCT-116, 72 h
HCT-116 [14] = assay: Induction of apoptosis in human HCT116 cells at 5.10 uM after 48 hrs; type: functional; how it was run: as §1
HeLa [15] = assay: Cell cycle arrest in human HeLa cells assessed as accumulation at G2/M phase at 7.80 uM after 24 hrs; type: functional; how it was run: as §2
HeLa [16] = assay: Antiproliferative activity against human HeLa cells assessed as increase of floating cells in total cell population at 7.80 uM after 24 hrs; type: functional; how it was run: as §5
HeLa [17] = assay: Cell cycle arrest in human HeLa cells assessed as accumulation at G0/G1 phase at 7.80 uM after 48 hrs; type: functional; how it was run: as §2
HeLa [18] = assay: Antiproliferative activity against human HeLa cells assessed as decrease in total cell population at 7.80 uM after 48 hrs; type: functional; parameters: scale not given: the % may be the effect or the level left; how it was run: as §5
HCT-116 [19] = assay: Cell cycle arrest in human HCT116 cells assessed as accumulation at S phase at 5.10 uM after 24 hrs; type: functional; how it was run: as §2
HeLa [20] = assay: Induction of apoptosis in human HeLa cells at 7.80 uM after 48 hrs; type: functional; how it was run: as §1
HeLa [21] = assay: Cytotoxicity against human HeLa cells after 72 hrs by MTT assay; type: functional, cell-based
HCT-116 [22] = assay: Cell cycle arrest in human HCT116 cells assessed as accumulation at S phase at 5.10 uM after 48 hrs; type: functional; how it was run: as §2
HeLa [23] = assay: Cytotoxicity against human HeLa cells after 48 hrs by MTT assay; type: functional, cell-based
HeLa [24] = assay: Cell cycle arrest in human HeLa cells assessed as accumulation at S phase at 7.80 uM after 48 hrs; type: functional; how it was run: as §2
HeLa [25] = assay: Cell cycle arrest in human HeLa cells assessed as accumulation at G0/G1 phase at 7.80 uM after 24 hrs; type: functional; how it was run: as §2
DNA [26] = assay: Binding affinity to calf thymus DNA at 50 uM by circular dichroism spectrophotometric titration; type: nucleic-acid assay; conditions: Bos taurus
HeLa [27] = assay: Antiproliferative activity against human HeLa cells assessed as decrease in total cell population at 7.80 uM after 24 hrs; type: functional; parameters: scale not given: the % may be the effect or the level left; how it was run: as §5
HCT-116 [28] = assay: Antiproliferative activity against human HCT116 cells assessed as increase of floating cells in total cell population at 5.10 uM after 24 hrs; type: functional; how it was run: as §5
HCT-116 [29] = assay: Antiproliferative activity against human HCT116 cells assessed as decrease in total cell population at 5.10 uM after 48 hrs; type: functional; parameters: scale not given: the % may be the effect or the level left; how it was run: as §5
HeLa [30] = assay: Antiproliferative activity against human HeLa cells assessed as increase of floating cells in total cell population at 7.80 uM after 48 hrs; type: functional; how it was run: as §5
HCT-116 [31] = assay: Cell cycle arrest in human HCT116 cells assessed as accumulation at G0/G1 phase at 5.10 uM after 48 hrs; type: functional; how it was run: as §4
HCT-116 [32] = assay: Induction of DNA fragmentation in human HCT116 cells after 24 hrs; type: functional, cell-based; how it was run: as §3

Q: For `CCCCCNC(=O)Nc1ccc2cc3ccc(NC(=O)NCCCCC)cc3nc2c1.Cl`, which Activity (HCT-116 [1]) is on record?
A: The Activity was 10.67%.

Q: What about the Activity (HeLa [2]) of the same molecule?
A: The Activity was 25.46%.

Q: And the Activity (HCT-116 [3])?
A: The Activity was “Active”.

Q: What about the Activity (HeLa [4]) of the same molecule?
A: Its Activity is 10.39%.

Q: What about the IC50 (HCT-116 [5]) of the same molecule?
A: Its IC50 is 5.12 µM.

Q: And the Activity (HCT-116 [6])?
A: The Activity was 38.62%.

Q: What about the Activity (HCT-116 [7]) of the same molecule?
A: The Activity was 88.58%.

Q: What about the K (DNA [8]) of the same molecule?
A: The K was 1.7 ×10⁵ /M.

Q: And the Activity (HeLa [9])?
A: Its Activity is 1.33%.

Q: What about the Activity (HCT-116 [10]) of the same molecule?
A: The Activity was 44.05%.

Q: And the Activity (HCT-116 [11])?
A: Its Activity is 45.85%.

Q: What about the Activity (HCT-116 [12]) of the same molecule?
A: The Activity was 37.04%.

Q: And the IC50 (HCT-116 [13])?
A: The IC50 was 3.48 µM.

Q: And the Activity (HCT-116 [14])?
A: The Activity was 11.33%.

Q: And the Activity (HeLa [15])?
A: Its Activity is 13.54%.

Q: And the Activity (HeLa [16])?
A: The Activity was 3.86%.

Q: And the Activity (HeLa [17])?
A: Its Activity is 72.24%.

Q: What about the Activity (HeLa [18]) of the same molecule?
A: The Activity was 101.34%.

Q: And the Activity (HCT-116 [19])?
A: Its Activity is 17.34%.

Q: And the Activity (HeLa [20])?
A: The Activity was 0.89%.

Q: And the IC50 (HeLa [21])?
A: Its IC50 is 13.3 µM.

Q: And the Activity (HCT-116 [22])?
A: Its Activity is 22.16%.

Q: And the IC50 (HeLa [23])?
A: Its IC50 is 7.78 µM.

Q: What about the Activity (HeLa [24]) of the same molecule?
A: Its Activity is 17.38%.

Q: What about the Activity (HeLa [25]) of the same molecule?
A: The Activity was 61%.

Q: And the Activity (DNA [26])?
A: Its Activity is “Active”.

Q: And the Activity (HeLa [27])?
A: Its Activity is 87.47%.

Q: What about the Activity (HCT-116 [28]) of the same molecule?
A: The Activity was 78.81%.

Q: What about the Activity (HCT-116 [29]) of the same molecule?
A: Its Activity is 21.22%.

Q: And the Activity (HeLa [30])?
A: The Activity was 3.62%.

Q: What about the Activity (HCT-116 [31]) of the same molecule?
A: Its Activity is 40.8%.

Q: What about the Activity (HCT-116 [32]) of the same molecule?
A: The Activity was “Active”.
